In paper PMC3731570 (Cell Research, 2013):

Columns and labels:
[1] = system: HAB1 PP2C with PYR/PYL receptors; experiment: HAB1 phosphatase activity assay; type: biochemical, Arabidopsis thaliana; conditions: 10 μM; PYR1 and PYL1-10
[2] = system: ABA-induced stress-related genes; experiment: Quantitative RT-PCR of ABA-induced genes in seedlings; type: in vivo, Arabidopsis thaliana; conditions: 50 μM, 6 h
[3] = system: reconstructed ABA signaling pathway (PYR1+HAB1+SnRK2.6+ABF2), RD29b-luciferase reporter; experiment: Protoplast transactivation assay; type: cell-based, Arabidopsis thaliana; conditions: snrk2.2/2.3/2.6 protoplasts transfected with PYR1, HAB1, SnRK2.6, ABF2; 5 μM AM1
Method in brief: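 Protoplasts came from 4-week-old pRD29b-LUC plants (snrk2.2/2.3/2.6 background) grown on soil pellets under 8-h light/16-h dark. They were transfected with PYR1, HAB1, SnRK2.6 and ABF2, or the same set without PYR1. Cells were treated with 5 µM test compound; DMSO control. RD29b-driven luciferase was measured.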

[4] = system: Arabidopsis seedlings transcriptome; experiment: RNA-seq transcriptome profiling of seedlings; type: in vivo, Arabidopsis thaliana; conditions: 50 μM, FDR < 0.05
Method in brief: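 Ten-day-old Col-0 seedlings on half-strength MS were exposed for 6 h to 50 µM test compound or (+)-ABA, or 0.05% DMSO. Duplicate biological replicates were sequenced on Illumina HiSeq2000 (10 M reads/sample, mean length >49 bp). Fold-change versus DMSO was log2-transformed; Spearman correlations were computed between samples. Differential genes were called by SAM analysis.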

[5] = system: Arabidopsis seeds (Col-0 and pyr1;pyl1;pyl4); experiment: Seed germination assay; type: in vivo, Arabidopsis thaliana; conditions: 1 μM
Method in brief: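 Col-0 and pyr1;pyl1;pyl4 seeds were stratified 4 days, then sown on half-strength MS (1% sucrose) containing 1 µM test compound or (+)-ABA; DMSO control. Plates were kept at 22 °C under long day, 15 seeds per plate and 4 plates per chemical. Germination was defined as expanded green cotyledons and counted 4 days after triple-mutant germination; mean ± SD.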

[6] = system: Col-0 plants rosette leaves; experiment: Water loss; type: in vivo, Arabidopsis thaliana; conditions: one-month-old Col-0 plants, 50 μM spray, compared with DMSO
Method in brief: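 Well-watered 4-week-old Col-0 plants on soil (8-h light/16-h dark) were sprayed with 50 µM test compound plus 0.02% Tween-20; DMSO control. Plants were returned to the chamber for 3 h. Equal-sized rosette leaves were then detached and weighed in air every 5 min for the first hour and every 10 min for the second. Loss is expressed as % of initial fresh weight; n = 4, standard error.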

[7] = Stability measurement under UV light; type: physicochemical; conditions: water exposed to UV light (8 W)
Method in brief: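 Test compound and ABA, each 100 µM in pure water, were exposed in aliquots to an 8 W UV lamp in a safety hood. Aliquots were withdrawn at set time points for LC-MS. Amounts were quantified from peak areas, and half-life was calculated from peak disappearance.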

CC1=CC(=O)CC(C)(C)[C@@]1(O)/C=C/C(C)=C\C(=O)O [ABA, Abscisic acid]
receptor-mediated inhibition of HAB1 PP2C activity [1]: inhibited by all receptor subtypes tested | activation of six ABA-inducible genes ([2]; pyr1/pyl1/pyl4 triple mutant plants): much reduced, but remained inducible | activation of six ABA-inducible genes ([2]; wild-type plants): dramatically activated | activation of RD29b-luciferase reporter [3]: efficiently activate | number of genes induced (up- or down-regulated) vs DMSO [4]: 4 529 genes | inhibition of seed germination ([5]; pyr1/pyl1/pyl4 triple mutant): completely abolished | inhibition of seed germination ([5]; wild-type Col-0 seeds): inhibit germination | water loss of rosette leaves [6]: decreased | half-life at 100 μM [7]: 24 min
